Results: ChEMBL document CHEMBL1806419, “18β-Glycyrrhetinic acid derivatives induced mitochondrial-mediated apoptosis through reactive oxygen species-mediated p53 activation in NTUB1 cells” (Bioorg Med Chem, 2011)
The source made the active and inactive calls. No cut-off for these calls is given here.

Key:
[1] = Cell cycle arrest in human NTUB1 cells assessed as accumulation at G2/M phase at 1 mM after 24 hrs by propidium iodide staining based flow cytometric analysis (reference value: 20.37%); assay type: functional
Method in brief: (§1)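 8×10^5 NTUB1 cells plated, treated 24 h (alongside 10 µM cisplatin, 1 mM NAC, 50 µM H2O2 controls); harvested by trypsinization, fixed overnight in ice-cold MeOH at −20 °C, stained with 50 µg/mL propidium iodide plus 50 µg/mL RNase A in PBS 30 min at room temperature; cell-cycle phase fractions and sub-G1 (apoptotic) DNA content by FACScan flow cytometry; three independent experiments.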

[2] = Cell cycle arrest in human NTUB1 cells assessed as accumulation at subG1 phase at 1mM after 24 hrs by propidium iodide staining based flow cytometric analysis (reference value: 6.68%); assay type: functional; method in brief: as §1
[3] = Cell cycle arrest in human NTUB1 cells assessed as accumulation at S phase at 1 mM after 24 hrs by propidium iodide staining based flow cytometric analysis (reference value: 20.37%); assay type: functional; method in brief: as §1
[4] = Decrease in ROS generation in human NTUB1 cells at 1 mM after 24 hrs by H2DCFDA staining based flow cytometeric analysis relative to control; assay type: functional; design: scale not given: the % may be the effect or the level left
Method in brief: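 NTUB1 cells (3×10^5 per 6 cm dish) treated 24 h (20 µM cisplatin and 1 mM NAC controls; medium-only control); 10 µM H2DCFDA added 30 min before harvest; trypsinized, PBS-washed, DCF green fluorescence (525 nm band pass, region M1) measured immediately by flow cytometry; percent change vs control; mean ± SD, n = 3.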

[5] = Cell cycle arrest in human NTUB1 cells assessed as accumulation at G1 phase at 1 mM after 24 hrs by propidium iodide staining based flow cytometric analysis (reference value: 50.64%); assay type: functional; method in brief: as §1
[6] = Cytotoxicity against human NTUB1 cells after 72 hrs by MTT assay; assay type: functional, cell-based; conditions: NTUB1, 72 h
Method in brief: (§2)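 Cells seeded 1800/well in 96-well plates, preincubated overnight at 37 °C, then exposed to graded concentrations for 72 h at 37 °C (NTUB1, PC3 in RPMI 1640; SV-HUC1 in F12; 10% FBS, 5% CO2). MTT (2 mg/mL) added 3 h, formazan dissolved in DMSO, absorbance 540 nm; viability as percent of control; IC50 by median-effect analysis, mean ± SD.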

[7] = Cytotoxicity against human NTUB1 cells assessed as cell viability at 3 uM after 72 hrs by MTT assay relative to control; assay type: functional; conditions: NTUB1, 72 h, read-out: Activity; method in brief: as §2
[8] = Cytotoxicity against human NTUB1 cells assessed as cell viability at 5 uM after 72 hrs by MTT assay relative to control; assay type: functional; conditions: NTUB1, 72 h, read-out: Activity; method in brief: as §2
[9] = Cytotoxicity against human NTUB1 cells assessed as cell viability at 30 uM after 72 hrs by MTT assay relative to control; assay type: functional; conditions: NTUB1, 72 h, read-out: Activity; method in brief: as §2
[10] = Cytotoxicity against human NTUB1 cells assessed as cell viability at 10 uM after 72 hrs by MTT assay relative to control; assay type: functional; conditions: NTUB1, 72 h, read-out: Activity; method in brief: as §2
[11] = Cytotoxicity against human NTUB1 cells assessed as cytotoxic inhibition at 1 uM after 72 hrs by MTT assay relative to control; conditions: NTUB1, 72 h
[12] = Cytotoxicity against human NTUB1 cells assessed as cell viability at 50 uM after 72 hrs by MTT assay relative to control; assay type: functional; conditions: NTUB1, 72 h, read-out: Activity; method in brief: as §2
[13] = Induction of apoptosis in human NTUB1 cells assessed as increase in JC-1 probe monomers at 10 uM after 24 hrs by flow cytometric analysis; assay type: functional
Method in brief: (§3)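 NTUB1 bladder carcinoma cells (3 × 10^5) in RPMI 1640 with 10% FBS at 37 °C, 5% CO2, exposed to test agent (10, 25 or 50 µM) with 10 µM CCCP as positive control. Stained 30 min with 1 µM JC-1 in medium, washed, trypsinised, resuspended in PBS/2% BSA. Flow cytometry read green monomer and red aggregate fluorescence; the aggregate/monomer ratio represents membrane potential.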

[14] = Induction of apoptosis in human NTUB1 cells assessed as decrease in JC-1 aggregation at 10 uM after 24 hrs by flow cytometric analysis; assay type: functional; design: scale not given: the % may be the effect or the level left; method in brief: as §3
[15] = Cytotoxicity against immortalized human SV-HUC1 cells after 72 hrs by MTT assay; assay type: cell-based; conditions: sv-huc1, 72 h; method in brief: as §2
PC-3 = experiment: Cytotoxicity against human PC3 cells after 72 hrs by MTT assay; assay type: functional, cell-based; method in brief: as §2

SMILES	IC50 [6] [µM]	further results
CC(=O)N[C@@H](CS)C(=O)O [ACETYLCYSTEINE]		Activity [1]: 20.2%; Activity [2]: 2.66%; Activity [3]: 29.2%; Activity [4]: 26.1%; Activity [5]: 44.4%
C=C(C)[C@@H]1CC[C@]2(C)[C@H](C(=O)C=C3[C@@H]4C[C@@](C)(C(=O)OC)CC[C@]4(C)CC[C@]32C)[C@@]1(C)CCC(=O)O	20.7	
C=C(C)[C@@H]1CC[C@]2(C)[C@H](C(=O)C=C3[C@@H]4C[C@@](C)(C(=O)NC(C)C)CC[C@]4(C)CC[C@]32C)[C@@]1(C)CCC(=O)OC	13.1	viability at 3 µM [7]: 25%; viability at 5 µM [8]: 24%; viability at 30 µM [9]: 67%; viability at 10 µM [10]: 27%; cytotoxic inhibition at 1 µM [11]: 40%; viability at 50 µM [12]: 71%
C=C(C)[C@@H]1CC[C@]2(C)[C@H](C(=O)C=C3[C@@H]4C[C@@](C)(C(=O)OCc5ccccc5)CC[C@]4(C)CC[C@]32C)[C@@]1(C)CCC(=O)OCC	27.8	
N#CC(C#N)=NNc1cccc(Cl)c1 [CARBONYL CYANIDE M-CHLOROPHENYLHYDRAZONE]		Activity [13]: 52.06%; Activity [14]: 48.42%
CC1(C)OC(=O)CC[C@]2(C)[C@H]3C(=O)C=C4[C@@H]5C[C@@](C)(C(=O)OCc6ccccc6)CC[C@]5(C)CC[C@@]4(C)[C@]3(C)CC[C@@H]12	57.6	
C=C(C)[C@@H]1CC[C@]2(C)[C@H](C(=O)C=C3[C@@H]4C[C@@](C)(C(=O)Nc5ccccc5)CC[C@]4(C)CC[C@]32C)[C@@]1(C)CCC(=O)O	3.31	
CC(C)NC(=O)[C@@]1(C)CC[C@]2(C)CC[C@]3(C)C(=CC(=O)[C@@H]4[C@@]5(C)CCC(=O)OC(C)(C)[C@@H]5CC[C@]43C)[C@@H]2C1	25.7	
CC1(C)OC(=O)CC[C@]2(C)[C@H]3C(=O)C=C4[C@@H]5C[C@@](C)(C(=O)O)CC[C@]5(C)CC[C@@]4(C)[C@]3(C)CC[C@@H]12	73.5	
C=C(C)[C@@H]1CC[C@]2(C)[C@H](C(=O)C=C3[C@@H]4C[C@@](C)(C(=O)OCc5ccccc5)CC[C@]4(C)CC[C@]32C)[C@@]1(C)CCC(=O)O	2.34	
C=C(C)[C@@H]1CC[C@]2(C)[C@H](C(=O)C=C3[C@@H]4C[C@@](C)(C(=O)OCc5ccccc5)CC[C@]4(C)CC[C@]32C)[C@@]1(C)CCC(=O)OC	9.41	viability at 3 µM [7]: 22%; viability at 5 µM [8]: 20%; viability at 30 µM [9]: 66%; viability at 10 µM [10]: 50%; cytotoxic inhibition at 1 µM [11]: 32%; viability at 50 µM [12]: 68%
C=C(C)[C@@H]1CC[C@]2(C)[C@H](C(=O)C=C3[C@@H]4C[C@@](C)(C(=O)NC(C)C)CC[C@]4(C)CC[C@]32C)[C@@]1(C)CCC(=O)O	17.5	
C=C(C)[C@@H]1CC[C@]2(C)[C@H](C(=O)C=C3[C@@H]4C[C@@](C)(C(=O)OCc5ccccc5)CC[C@]4(C)CC[C@]32C)[C@@]1(C)CCC(=O)OC(C)C	18.2	
C=C(C)[C@@H]1CC[C@]2(C)[C@H](C(=O)C=C3[C@@H]4C[C@@](C)(C(=O)OCc5ccccc5)CC[C@]4(C)CC[C@]32C)[C@@]1(C)CCC(=O)NCCC	49.4	
COC(=O)[C@@]1(C)CC[C@]2(C)CC[C@]3(C)C(=CC(=O)[C@@H]4[C@@]5(C)CCC(=O)OC(C)(C)[C@@H]5CC[C@]43C)[C@@H]2C1	24.3	
C=C(C)[C@@H]1CC[C@]2(C)[C@H](C(=O)C=C3[C@@H]4C[C@@](C)(C(=O)OCc5ccccc5)CC[C@]4(C)CC[C@]32C)[C@@]1(C)CCC(=O)NCC	42.7	
CC1(C)C(=O)CC[C@]2(C)[C@H]3C(=O)C=C4[C@@H]5C[C@@](C)(C(=O)O)CC[C@]5(C)CC[C@@]4(C)[C@]3(C)CC[C@@H]12	18.6	
C=C(C)[C@@H]1CC[C@]2(C)[C@H](C(=O)C=C3[C@@H]4C[C@@](C)(C(=O)NC(C)C)CC[C@]4(C)CC[C@]32C)[C@@]1(C)CCC(=O)OCC	19.4	Activity [15]: Non-toxic; Activity (PC-3): Active
CC1(C)[C@@H](O)CC[C@]2(C)[C@H]3C(=O)C=C4[C@@H]5C[C@@](C)(C(=O)O)CC[C@]5(C)CC[C@@]4(C)[C@]3(C)CC[C@@H]12 [ENOXOLONE]	27.3	
C=C(C)[C@@H]1CC[C@]2(C)[C@H](C(=O)C=C3[C@@H]4C[C@@](C)(C(=O)NC(C)C)CC[C@]4(C)CC[C@]32C)[C@@]1(C)CCC(=O)NCCC	> 50	
CC1(C)C(=O)CC[C@]2(C)[C@H]3C(=O)C=C4[C@@H]5C[C@@](C)(C(=O)OCc6ccccc6)CC[C@]5(C)CC[C@@]4(C)[C@]3(C)CC[C@@H]12	20.2	
C=C(C)[C@@H]1CC[C@]2(C)[C@H](C(=O)C=C3[C@@H]4C[C@@](C)(C(=O)NC(C)C)CC[C@]4(C)CC[C@]32C)[C@@]1(C)CCC(=O)OC(C)C	29.2	
C=C(C)[C@@H]1CC[C@]2(C)[C@H](C(=O)C=C3[C@@H]4C[C@@](C)(C(=O)NC(C)C)CC[C@]4(C)CC[C@]32C)[C@@]1(C)CCC(=O)NCC	12.8	Activity [15]: Non-toxic; Activity (PC-3): Active
COC(=O)[C@@]1(C)CC[C@]2(C)CC[C@]3(C)C(=CC(=O)[C@@H]4[C@@]5(C)CCC(=O)C(C)(C)[C@@H]5CC[C@]43C)[C@@H]2C1	56.5	
C=C(C)[C@@H]1CC[C@]2(C)[C@H](C(=O)C=C3[C@@H]4C[C@@](C)(C(=O)OCc5ccccc5)CC[C@]4(C)CC[C@]32C)[C@@]1(C)CCC(=O)NC(C)C	30.1	
C=C(C)[C@@H]1CC[C@]2(C)[C@H](C(=O)C=C3[C@@H]4C[C@@](C)(C(=O)OC)CC[C@]4(C)CC[C@]32C)[C@@]1(C)CCC(=O)OC(C)C	25.3	
C=C(C)[C@@H]1CC[C@]2(C)[C@H](C(=O)C=C3[C@@H]4C[C@@](C)(C(=O)OC)CC[C@]4(C)CC[C@]32C)[C@@]1(C)CCC(=O)NC(C)C	31.4	
CC1(C)OC(=O)CC[C@]2(C)[C@H]3C(=O)C=C4[C@@H]5C[C@@](C)(C(=O)Nc6ccccc6)CC[C@]5(C)CC[C@@]4(C)[C@]3(C)CC[C@@H]12	16	
